The record followed here is ChEMBL document CHEMBL1240369, “Antiviral efficacy of the novel compound BIT225 against HIV-1 release from human macrophages” (Antimicrob Agents Chemother, 2010).

Each structure is given as a SMILES string. Activity calls are given as the source filed them. No cut-off for these calls is given here.

Data set [1] can be described thus: Inhibition of Vpu ion channel in HIV1 G-92NG003-G3 in human MDM assessed as inhibition of vrius release. On the set-up: species or system Human immunodeficiency virus 1.
Data set [2] in a line: Inhibition of Vpu ion channel in HIV1 5705.72 in human MDM assessed as inhibition of vrius release. More on the design: species or system Human immunodeficiency virus 1.
Data set [3] in a line: Selectivity index, ratio of TC50 for human MDM cells to EC50 for HIV1 92TH001 infected in human MDM cells. In kind it is toxicity, cell-based. Particulars: read-out: Selectivity Index.
Data set [4] is described as follows: Selectivity index, ratio of TC50 for human MDM cells to EC50 for HIV1 92UG029 infected in human MDM cells. In kind it is toxicity, cell-based. Particulars: read-out: Selectivity Index.
The nature of data set [5]: Selectivity index, ratio of TC50 for human MDM cells to EC50 for HIV1 MDR3761 infected in human MDM cells. Particulars: read-out: Selectivity Index. Type of data set: toxicity, cell-based.
Data set [6] deals with MDM. Kind of data set: Inhibition of Vpu ion channel in 0.001 to 3 MOI HIV1 Ba-L infected in 7-14 days differentiated human MDM cells assessed as virus inhibition rate measured after 7 days. In kind it is cell-based. The following applies: Human immunodeficiency virus 1. In a few lines:
(§1)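 MDM differentiated for 7, 10 or 14 days were infected with HIV-1 Ba-L across a range of MOIs, washed three times with PBS and cultured 7 days with 10 μM compound or equal-volume DMSO. On day 7 postinfection, supernatant RT activity was measured (and infectivity on TZM-bl cells). Cell lysates went to real-time PCR for LTR-gag DNA, normalised to albumin copies.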

Data set [7] deals with MDM. Kind of data set: Inhibition of Vpu ion channel in 0.01 MOI HIV1 Ba-L infected in 10 days differentiated human MDM cells assessed as viral inhibition by TZM-bl infectivity assay. In kind it is cell-based. The following applies: Human immunodeficiency virus 1. In a few lines:
as §1

For data set [8], the system named is MDM. Kind of data set: Inhibition of Vpu ion channel in 0.001 MOI HIV1 Ba-L infected in 14 days differentiated human MDM cells assessed as viral inhibition by TZM-bl infectivity assay. Type of data set: cell-based. Particulars: Human immunodeficiency virus 1. In a few lines: as §1
The subject of data set [9] is MDM. Kind of data set: Inhibition of Vpu ion channel in 0.05 MOI HIV1 Ba-L acutely infected in 14 days differentiated human MDM cells assessed as viral release after 7 days relative to control. Particulars: Human immunodeficiency virus 1. Type of data set: cell-based. The method in brief:
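Day 14 MDM were acutely infected with HIV-1 Ba-L at MOI 0.05 for 3 h, washed three times with PBS, then cultured a further 7 days in DMEM10+ with 10 μM compound or equal DMSO. Virus release was measured as supernatant RT activity on day 21 of culture, relative to DMSO controls.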

Data set [10] concerns MDM. Kind of data set: Inhibition of Vpu ion channel activity in 0.05 MOI HIV1 Ba-L chronically infected in 7-14 days differentiated human MDM cells assessed as viral inhibition measured after 7 days. Type of data set: cell-based. The following applies: Human immunodeficiency virus 1. The method in brief:
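Day 14 MDM from 3 seronegative donors were infected with HIV-2, or with HIV-1 Ba-L as a positive control, at MOI 0.05 for 7 days. Cells were then washed free of extracellular virus and cultured ± 10 μM compound for a further 7 days. Day 28 supernatants were assayed for RT activity by chemiluminescent ELISA, with recombinant RT as the standard.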

Data set [11] has as its target Protease (Human immunodeficiency virus 1) (UniProt Q9YQ12). Kind of data set: Inhibition of HIV1 protease assessed as substrate cleavage by cell free assay. The method in brief: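 Cell-free fluorometric protease assay: compound (1–100 μM) was premixed with 2 μM quenched HIV-1 protease substrate 1. Background fluorescence (ex 340/em 490 nm) was read every 5 s for 5 min. HIV-1 protease was then added at 1.5% and cleavage followed for a further 5 min. LPV and EFV served as controls.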

Data set [12] deals with PM1. Kind of data set: Inhibition of Vpu ion channel in 0.05 MOI HIV1 NL4-3 infected in PM1 cells assessed as viral inhibition measured after 7 days by […]. Particulars: Human immunodeficiency virus 1.

Sequence of Protease (Human immunodeficiency virus 1) (Q9YQ12 as listed by the source): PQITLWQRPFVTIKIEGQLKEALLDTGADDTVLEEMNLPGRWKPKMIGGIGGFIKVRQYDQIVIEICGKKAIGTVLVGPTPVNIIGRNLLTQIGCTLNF

Regarding `Cn1cc(-c2cccc3cc(C(=O)NC(=N)N)ccc23)cn1`, the EC50 came to 1.6 µM in data set [1] and 5.1 µM in data set [2]. Moreover, the selectivity ratio in data set [3] was 140; in data set [4], 14; in data set [5], 39.3. Besides, the result in data set [6] was Active. Further, the inhibition in [7] was 90.4%; in data set [8], 90.3%; in [9] it was 38%; in data set [10], 66.6%; in [12] it was 93.1%. Moreover, the result in data set [11] was inactive.

What is called EC50 is the concentration giving half of the maximal effect. Usually inhibition stands for the relative decrease from the control value, in per cent.
